Assay [1] is described as follows: Antiproliferative activity against human MIA PaCa cells after 96 hrs. It is filed as functional, cell-based. A digest of the protocol:
(§1)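 Cytostatic growth-inhibition assay: cells were exposed to compound for 96 h. The IC50 is the concentration giving 50% inhibition of cell growth. Compounds were dissolved in DMSO, and the top concentration was capped by the final DMSO level in the mixture. Compounds showing no inhibition up to the highest concentration tested were scored not active.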

The subject of assay [2] is DU-145. Nature of the assay: Antiproliferative activity against human DU145 cells at 2 uM after 96 hrs. Format: functional, cell-based. A digest of the protocol: as §1
Assay [3] deals with HT-29. Put plainly: Antiproliferative activity against human HT29 cells at 2 uM after 96 hrs. It is filed as functional, cell-based. The procedure, abridged: as §1
Assay [4] relates to DU-145. Put plainly: Antiproliferative activity against human DU145 cells after 96 hrs. The settings on record: DU-145, 96 h. Format: functional, cell-based. A digest of the protocol: as §1
The next assay has as its system P388. Nature of the assay: Cytotoxicity against mouse P388 cells. Format: functional. The settings on record: read-out: ED50 (the source's name).
A further assay deals with KB. Put plainly: Cytotoxicity against human KB cells. To be noted: read-out: ED50 (the source's name). It is filed as functional.
Another assay has as its system PaCa. Put plainly: Antiproliferative activity against human MIA PaCa cells at 2 uM after 96 hrs. It is filed as functional, cell-based. A digest of the protocol: as §1
In assay [5] the test system is HT-29. Put plainly: Antiproliferative activity against human HT29 cells after 96 hrs. It is filed as functional, cell-based. To be noted: HT-29, 96 h. The procedure, abridged:
as §1

≈ marks a conversion by molar mass, not a printed value. Calls of active or inactive are those of the source. The calls are words filed in the database; no cut-off is given here.

What is called IC50 is the point on the concentration scale where inhibition reaches its midpoint. Read a low IC50 as greater potency. For the compound `COC(=O)c1cccc2c(=O)n3c(cc12)-c1nc2ccc(OC)cc2c(C)c1C3`, the IC50 in assay [1] was 1990 nM. The result in the assay on DU-145 [2] and in the assay with HT-29 [3] was inactive.
For the compound `O=c1c2cccc(CO)c2cc2n1Cc1cc3cc(Cl)ccc3nc1-2`, the IC50 in assay [1] came to 1700 nM. The outcome in the assay on DU-145 [2] and with HT-29 [3] was inactive.
In assay [1], `COC(=O)c1cccc2c(=O)n3c(cc12)-c1nc2ccc(C)cc2c(CCl)c1C3` returned an IC50 of 1350 nM. The result with DU-145 [2] and in the assay on HT-29 [3] was inactive.
Compound `CCc1c2c(nc3ccc(Cl)cc13)-c1cc3c(C(=O)OC)cccc3c(=O)n1C2` showed a half-inhibitory concentration (IC50) in assay [1] of 1500 nM. In addition, the result with DU-145 [2] and in the assay with HT-29 [3] was inactive.
For the compound `CCc1c2c(nc3ccc(OC)cc13)-c1cc3c(CO)cccc3c(=O)n1C2`, the IC50 in the assay on DU-145 [4] turned out to be 1810 nM; in assay [1], 810 nM. The outcome with HT-29 [3] was inactive.
The compound `CCc1c2c(nc3cc4c(cc13)OCCO4)-c1cc3c(C(=O)OC)cccc3c(=O)n1C2` showed a half-inhibitory concentration (IC50) in assay [1] of 1400 nM. Moreover, the result with DU-145 [2] and in the assay with HT-29 [3] was inactive.
Take `CCc1c2c(nc3ccc(C)cc13)-c1cc3c(C(=O)OC)cccc3c(=O)n1C2`: it took 1810 nM to reach half-maximal inhibition in assay [1] (IC50). In addition, the outcome in the assay with DU-145 [2] and with HT-29 [3] was inactive.
As to `COC(=O)c1cccc2c(=O)n3c(cc12)-c1nc2ccccc2cc1C3`, the midpoint of inhibition in assay [1], the IC50, lay at 1010 nM. Also, the outcome with DU-145 [2] and with HT-29 [3] was inactive.
On to `O=c1c2cccc(CO)c2cc2n1Cc1cc3ccccc3nc1-2`, for which the EC50 in the assay on P388 amounted to 1.32 µg/mL (≈ 4.2 µM); in the assay on KB it was 0.61 µg/mL (≈ 1.94 µM). Further, the IC50 in assay [1] stood at 1010 nM. The outcome with DU-145 [2] and with HT-29 [3] was inactive.
As to `CCc1c2c(nc3ccc(Cl)cc13)-c1cc3c(CO)cccc3c(=O)n1C2`, the figures for the IC50 (in the assay with DU-145 [4]; in assay [1]) were 1690 nM and 810 nM, respectively. For the same compound, the outcome in the assay with HT-29 [3] was inactive.
On to `CCc1c2c(nc3ccc(C)cc13)-c1cc3c(CO)cccc3c(=O)n1C2`, for which the concentration for half-maximal inhibition (IC50) in assay [1] came out at 1140 nM. The result with DU-145 [2] and in the assay with HT-29 [3] was inactive.
For `CCc1c2c(nc3ccc(OC)cc13)-c1cc3c(C(=O)OC)cccc3c(=O)n1C2`, the outcome in the assay on DU-145 [2], in the assay with PaCa and in the assay with HT-29 [3] was inactive.
As for `CCc1c2c(nc3ccc(O)cc13)-c1cc3c(c(=O)n1C2)COC(=O)[C@]3(O)CC` [7-ETHYL-10-HYDROXYCAMPTOTHECIN], the figures for the IC50 (with DU-145 [4]; in assay [1]; with HT-29 [5]) were 4 nM, 6 nM and 12 nM, respectively.

The values are drawn from ChEMBL document CHEMBL1143250, “Synthesis and bioevaluation of 22-hydroxyacuminatine analogs” (Bioorg Med Chem Lett, 2008).
